29 molecules from ChEMBL document CHEMBL1148835, “Weak base dispiro-1,2,4-trioxolanes: potent antimalarial ozonides” (Bioorg Med Chem Lett, 2007) can be followed below.

Values after ≈ are worked out from the molar mass of the structure shown.

Data set [1] has as its system Plasmodium falciparum. Kind of data set: Antimalarial activity against chloroquine-sensitive Plasmodium falciparum NF54. In kind it is functional, organism-based. In a few lines: (§1)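 In vitro growth assay using asexual P. falciparum cultures, K1 for line 1 and NF54 for line 2. Each value is the mean of 2–3 determinations. Individual measurements differed by less than 50%.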

The next data set deals with Plasmodium berghei. Nature of the data set: Antimalarial activity as reduced parasitaemia against Plasmodium berghei infected MORO mice (Mus musculus) at 10 mg/kg peroral dose. To be noted: route oral. Set-up: scale not given: the % may be the effect or the level left. Type of data set: functional. In short, it runs like this:
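Groups of three P. berghei-infected MORO mice were given a single oral 10 mg/kg dose on day 1 post-infection. Read-out was percent reduction in parasitemia on day 3 post-infection.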

The subject of data set [2] is Plasmodium falciparum. Kind of data set: Antimalarial activity against chloroquine-resistant Plasmodium falciparum K1. In kind it is functional, organism-based. In short, it runs like this: as §1
A short description of data set [3]: Biodistribution in Sprague-Dawley rat at 25 mg/kg, iv and 50 mg/kg, po. In kind it is ADME, organism-based. To be noted: in vivo. In a few lines:
(§2)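 Rats were dosed 25 mg/kg IV via a jugular cannula in aqueous citrate buffer, pH 3. Separately, 50 mg/kg was given by oral gavage as a suspension in 0.5% w/v aqueous HPMC. Carotid-cannula serial blood samples were centrifuged immediately and the plasma stored at -80 °C. Plasma was assayed by LC/MS against a calibration curve prepared in plasma. Values are the average of 2–3 determinations.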

The species named for another data set is Rattus norvegicus. Nature of the data set: Neurotoxicity in rat. In kind it is toxicity, organism-based. To be noted: in vivo. In a few lines: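 Five-day toxicity study in male rats with daily oral administration, including observation for signs of neurotoxicity.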
Data set [4] in a line: Plasma clearance in Sprague-Dawley rat at 25 mg/kg, iv and 50 mg/kg, po. In kind it is ADME, organism-based. In a few lines: as §2
Data set [5] is described as follows: Half life in Sprague-Dawley rat at 25 mg/kg, iv and 50 mg/kg, po. In kind it is ADME, organism-based. The following applies: in vivo. In short, it runs like this: as §2
Data set [6] is described as follows: Bioavailability in Sprague-Dawley rat at 25 mg/kg, po. To be noted: in vivo. In kind it is ADME, organism-based.
Data set [7] has as its target Voltage-gated inwardly rectifying potassium channel KCNH2 (Homo sapiens, UniProt Q12809). Kind of data set: Inhibition of hERG by patch clamp assay. Type of data set: toxicity. For orientation: The hERG channel carries a current that helps repolarise heart muscle cells.
Data set [8] is described as follows: Half life in Sprague-Dawley rat at 4 mg/kg, iv and 10 mg/kg, po. In kind it is ADME, organism-based. The following applies: in vivo. In a few lines:
(§3)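 Rats were dosed 4 mg/kg IV via a jugular cannula fitted the day before, in 40% v/v propylene glycol, 10% v/v ethanol and water. Separately, 10 mg/kg was given by oral gavage as a suspension in 0.5% w/v aqueous HPMC. Serial blood was drawn via a carotid cannula and the plasma stored at -80 °C. Plasma was quantified by LC/MS against a calibration curve prepared in plasma. Values are the average of 2–3 determinations.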

A short description of data set [9]: Biodistribution in Sprague-Dawley rat at 4 mg/kg, iv and 10 mg/kg, po. In kind it is ADME, organism-based. To be noted: in vivo. In a few lines:
as §3

Data set [10] can be described thus: Plasma clearance in Sprague-Dawley rat at 4 mg/kg, iv and 10 mg/kg, po. Type of data set: ADME, organism-based. In a few lines: as §3
Data set [11] in a line: Biodistribution in Sprague-Dawley rat at 10 mg/kg, iv and 50 mg/kg, po. In kind it is ADME, organism-based. The following applies: in vivo. In a few lines:
(§4)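 Rats were dosed 10 mg/kg IV via a jugular cannula in 10% v/v propylene glycol, 10% v/v ethanol and water. Separately, 50 mg/kg was given by oral gavage as a suspension in 0.5% w/v aqueous HPMC. Serial blood was drawn via a carotid cannula and the plasma stored at -80 °C. LC/MS quantification used a calibration curve prepared in plasma. Values are the average of 2–3 determinations.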

Data set [12] in a line: Plasma clearance in Sprague-Dawley rat at 10 mg/kg, iv and 50 mg/kg, po. Type of data set: ADME, organism-based. In a few lines: as §4
The nature of data set [13]: Half life in Sprague-Dawley rat at 10 mg/kg, iv and 50 mg/kg, po. In kind it is ADME, organism-based. To be noted: in vivo. In a few lines: as §4
Data set [14] is described as follows: Bioavailability in Sprague-Dawley rat at 10 mg/kg, po. To be noted: in vivo. Type of data set: ADME, organism-based. In a few lines:
as §3

Voltage-gated inwardly rectifying potassium channel KCNH2, sequence (Q12809 whole entry): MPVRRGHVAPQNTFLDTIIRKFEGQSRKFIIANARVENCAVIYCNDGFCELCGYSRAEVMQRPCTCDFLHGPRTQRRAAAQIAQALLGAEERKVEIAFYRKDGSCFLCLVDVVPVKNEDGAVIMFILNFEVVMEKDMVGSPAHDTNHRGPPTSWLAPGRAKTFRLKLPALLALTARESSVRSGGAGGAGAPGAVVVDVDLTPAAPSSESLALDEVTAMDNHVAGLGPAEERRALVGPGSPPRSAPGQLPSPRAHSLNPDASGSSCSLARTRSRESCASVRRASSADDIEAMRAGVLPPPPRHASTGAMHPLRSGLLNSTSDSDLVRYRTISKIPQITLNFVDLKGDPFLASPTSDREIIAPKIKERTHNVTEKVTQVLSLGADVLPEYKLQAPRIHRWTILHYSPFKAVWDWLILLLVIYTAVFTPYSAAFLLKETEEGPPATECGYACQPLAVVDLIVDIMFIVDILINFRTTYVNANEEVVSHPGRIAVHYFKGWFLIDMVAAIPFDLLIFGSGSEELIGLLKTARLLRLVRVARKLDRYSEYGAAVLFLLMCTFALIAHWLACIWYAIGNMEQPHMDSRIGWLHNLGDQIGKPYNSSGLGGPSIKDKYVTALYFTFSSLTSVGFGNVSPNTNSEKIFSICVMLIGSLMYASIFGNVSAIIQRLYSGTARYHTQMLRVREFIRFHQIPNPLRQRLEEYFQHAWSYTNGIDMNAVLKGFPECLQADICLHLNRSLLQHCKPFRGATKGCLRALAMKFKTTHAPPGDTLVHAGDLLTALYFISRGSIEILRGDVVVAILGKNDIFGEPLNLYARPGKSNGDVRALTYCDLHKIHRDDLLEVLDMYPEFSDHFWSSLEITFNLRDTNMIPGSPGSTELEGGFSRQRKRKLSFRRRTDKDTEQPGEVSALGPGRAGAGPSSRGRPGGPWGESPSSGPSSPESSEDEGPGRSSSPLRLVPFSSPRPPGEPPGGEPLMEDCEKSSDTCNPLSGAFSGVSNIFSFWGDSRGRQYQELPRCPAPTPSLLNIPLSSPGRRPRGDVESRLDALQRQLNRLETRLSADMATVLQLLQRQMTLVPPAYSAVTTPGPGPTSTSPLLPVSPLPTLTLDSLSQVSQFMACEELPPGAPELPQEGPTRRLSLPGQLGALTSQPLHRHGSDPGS

As for `Cc1ccc(S(=O)(=O)O)cc1.N[C@H]1CC[C@]2(CC1)OO[C@]1(O2)C2CC3CC(C2)CC1C3`, in the data set with Plasmodium falciparum [1], inhibition was half-maximal at 0.31 ng/mL (IC50). Besides, the Activity with Plasmodium berghei worked out at 98%.
`OCC[C@H]1CC[C@]2(CC1)OO[C@]1(O2)C2CC3CC(C2)CC1C3`: the results for the IC50 with Plasmodium falciparum [1] and with Plasmodium falciparum [2] were 0.75 ng/mL (≈ 2.43 nM) and 0.3 ng/mL (≈ 0.973 nM), respectively. In addition, the Activity with Plasmodium berghei was 89%.
For `c1cnn(C[C@H]2CC[C@]3(CC2)OO[C@]2(O3)C3CC4CC(C3)CC2C4)c1`, in that order: 1.2 ng/mL (≈ 3.48 nM), 1 ng/mL (≈ 2.9 nM) and 78%.
`c1c[nH]c(C[C@H]2CC[C@]3(CC2)OO[C@]2(O3)C3CC4CC(C3)CC2C4)n1` yielded an Activity in the data set on Plasmodium berghei of 71%.
For the molecule `C1C2CC3CC1CC(C2)[C@]31OO[C@@]2(CC[C@H](Cc3nnn[nH]3)CC2)O1`, the IC50 – broadly, the point on the concentration scale where inhibition reaches its midpoint – in the data set with Plasmodium falciparum [1] was 55 ng/mL (≈ 159 nM); in the data set on Plasmodium falciparum [2], 46 ng/mL (≈ 133 nM). In the data set on Plasmodium berghei, this molecule gave an Activity of 40%.
Turning to `NC(=O)c1cn(C[C@H]2CC[C@]3(CC2)OO[C@]2(O3)C3CC4CC(C3)CC2C4)cn1`, in the data set on Plasmodium berghei, the Activity is reported as 99.76%.
`c1cn(CC[C@H]2CC[C@]3(CC2)OO[C@]2(O3)C3CC4CC(C3)CC2C4)cn1`: the IC50 in the data set on Plasmodium falciparum [1] is 0.4 ng/mL (≈ 1.12 nM); with Plasmodium falciparum [2], 0.44 ng/mL (≈ 1.23 nM).
In the case of `NC(=O)CNC[C@H]1CC[C@]2(CC1)OO[C@]1(O2)C2CC3CC(C2)CC1C3`, the IC50 in the data set with Plasmodium falciparum [1] was found to be 0.59 ng/mL (≈ 1.68 nM); in data set [7] it was 2700 nM; with Plasmodium falciparum [2], 0.3 ng/mL (≈ 0.856 nM). The molecule also showed a Vd in [3] of 13 L/kg. For the same molecule, the Activity entry in the data set filed under Rattus norvegicus is given as “Non-toxic”. In [4], this molecule showed a clearance of 102 mL/min/kg. For the same molecule, the half-life (commonly the time in which the quantity being followed falls by half) in [5] was determined as 94 min. In addition, in data set [6], the bioavailability – broadly, dose-corrected exposure relative to a reference, in per cent – was found to be 58%.
`O=CN1CCN(C[C@H]2CC[C@]3(CC2)OO[C@]2(O3)C3CC4CC(C3)CC2C4)CC1`: the Activity with Plasmodium berghei came to 99.01%.
As for `NS(=O)(=O)c1ccc(N[C@H]2CC[C@]3(CC2)OO[C@]2(O3)C3CC4CC(C3)CC2C4)cc1`, the IC50 was 3 ng/mL (≈ 6.9 nM) with Plasmodium falciparum [1] and 2.7 ng/mL (≈ 6.21 nM) in the data set with Plasmodium falciparum [2]. Also, in the data set with Plasmodium berghei, the Activity is 99.98%.
For `CC(C)(C)C1CCC2(CC1)OOC1(CCC(CN)CC1)O2.CS(=O)(=O)O` (stereo not drawn), in that order: more than 100 ng/mL, more than 100 ng/mL and 0%.
The molecule `CS(=O)(=O)O.NC[C@H]1CC[C@]2(CC1)OOC1(O2)C2CC3CC(C2)CC1C3` (stereo partly drawn) returned a Vd in [3] of 39 L/kg. The Activity result in the data set filed under Rattus norvegicus is given as “Non-toxic”. Also, in data set [4], the clearance is 177 mL/min/kg. The molecule further registered a half-life in data set [5] of 150 min. This molecule also registered a bioavailability in [6] of 31%. Also, the IC50 in data set [7] came to 1800 nM; with Plasmodium falciparum [2], 0.39 ng/mL.
In the case of `C1C2CC3CC1CC(C2)C31OO[C@]2(CC[C@@H](CNC3CC3)CC2)O1.CS(=O)(=O)O` (stereo partly drawn), the IC50 in the data set with Plasmodium falciparum [1] amounted to 0.45 ng/mL; in the data set with Plasmodium falciparum [2] it was 0.56 ng/mL.
For `CS(=O)(=O)O.O=C(O)CNC[C@H]1CC[C@]2(CC1)OOC1(O2)C2CC3CC(C2)CC1C3` (stereo partly drawn), in that order: 17 ng/mL and 11 ng/mL.
As to `CS(=O)(=O)O.NC(=O)CCNC[C@H]1CC[C@]2(CC1)OOC1(O2)C2CC3CC(C2)CC1C3` (stereo partly drawn), the results for the IC50 in the data set on Plasmodium falciparum [1] and with Plasmodium falciparum [2] were 0.91 ng/mL and 0.41 ng/mL, respectively. For the same molecule, in the data set on Plasmodium berghei, the Activity is recorded as 99.92%.
With `CC(C)(N)CNC[C@H]1CC[C@]2(CC1)OOC1(O2)C2CC3CC(C2)CC1C3.CS(=O)(=O)O.CS(=O)(=O)O` (stereo partly drawn), the IC50 turned out to be 0.83 ng/mL in the data set with Plasmodium falciparum [1] and 0.49 ng/mL in the data set with Plasmodium falciparum [2].
For `CN(C)C[C@H]1CC[C@]2(CC1)OOC1(O2)C2CC3CC(C2)CC1C3.CS(=O)(=O)O` (stereo partly drawn), in that order: 0.75 ng/mL and 0.35 ng/mL.
For `CS(=O)(=O)O.c1csc(NC[C@H]2CC[C@]3(CC2)OOC2(O3)C3CC4CC(C3)CC2C4)n1` (stereo partly drawn), in that order: 2.2 ng/mL and 2.3 ng/mL.
For `CS(=O)(=O)O.c1ncn(C[C@H]2CC[C@]3(CC2)OOC2(O3)C3CC4CC(C3)CC2C4)n1` (stereo partly drawn), in that order: 1.7 ng/mL and 0.9 ng/mL.
As for `CS(=O)(=O)O.NOC[C@H]1CC[C@]2(CC1)OOC1(O2)C2CC3CC(C2)CC1C3` (stereo partly drawn), the IC50 amounted to 20 ng/mL in the data set on Plasmodium falciparum [1] and 28 ng/mL in the data set on Plasmodium falciparum [2]. This molecule came in with an Activity in the data set with Plasmodium berghei of 47%.
For the molecule `NC(=O)CN(CC(N)=O)C[C@H]1CC[C@]2(CC1)OO[C@]1(O2)C2CC3CC(C2)CC1C3`, the figures for the IC50 in the data set with Plasmodium falciparum [1] and in the data set with Plasmodium falciparum [2] were 2 ng/mL (≈ 4.91 nM) and 1.7 ng/mL (≈ 4.17 nM), respectively. In addition, in the data set with Plasmodium berghei, the Activity stood at 86%.
The like results for `NC(=O)c1ccc(N[C@H]2CC[C@]3(CC2)OO[C@]2(O3)C3CC4CC(C3)CC2C4)cc1` were, in that order, 1 ng/mL (≈ 2.51 nM), 1.1 ng/mL (≈ 2.76 nM) and 99.98%.
As for `NC(=O)c1cncn1C[C@H]1CC[C@]2(CC1)OO[C@]1(O2)C2CC3CC(C2)CC1C3`, the Activity with Plasmodium berghei is recorded as 99.77%.
In [8], `OC[C@H]1CC[C@]2(CC1)OO[C@]1(O2)C2CC3CC(C2)CC1C3` registered a half-life of 27 min. For the same molecule, in [9], the Vd was found to be 5.3 L/kg. In data set [10], this molecule gave a clearance of 136 mL/min/kg.
In the data set on Plasmodium berghei, `NS(=O)(=O)c1ccc(NC[C@H]2CC[C@]3(CC2)OO[C@]2(O3)C3CC4CC(C3)CC2C4)cc1` returned an Activity of 99.95%.
`O=C1CN(C[C@H]2CC[C@]3(CC2)OO[C@]2(O3)C3CC4CC(C3)CC2C4)CCN1`: the IC50 with Plasmodium falciparum [1] worked out at 1.8 ng/mL (≈ 4.78 nM); with Plasmodium falciparum [2] it was 1.3 ng/mL (≈ 3.45 nM).
With `CCOC(=O)NC[C@H]1CC[C@]2(CC1)OO[C@]1(O2)C2CC3CC(C2)CC1C3`, it took 0.56 ng/mL (≈ 1.53 nM) to reach half-maximal inhibition in the data set on Plasmodium falciparum [1] (IC50).
For `Cl.c1cn(C[C@H]2CC[C@]3(CC2)OO[C@]2(O3)C3CC4CC(C3)CC2C4)cn1`, in data set [11], the Vd was 4.1 L/kg. The figures for the IC50 in the data set on Plasmodium falciparum [1] and with Plasmodium falciparum [2] were 1.1 ng/mL and 1.3 ng/mL, respectively. Besides, in the data set listed under Rattus norvegicus, the Activity entry was “Non-toxic”. This molecule also had a clearance in [12] of 60.1 mL/min/kg. The molecule also gave a half-life in data set [13] of 47 min. The bioavailability in data set [14] worked out at 36%.
`Cl.NCC[C@H]1CC[C@]2(CC1)OO[C@]1(O2)C2CC3CC(C2)CC1C3`: the IC50 with Plasmodium falciparum [1] is 0.48 ng/mL; in the data set with Plasmodium falciparum [2], 0.15 ng/mL.
